{
  "source": "ChEMBL document CHEMBL4033712",
  "about": "“Synthesis and biological evaluation of new C-12(α/β)-(N-) sulfamoyl-phenylamino-14-deoxy-andrographolide derivatives as potent anti-cancer agents” (Bioorg Med Chem Lett, 2017)",
  "type_in_all_cases": "functional",
  "key": {"EKVX": {"tested_on": "EKVX", "experiment": "Growth inhibition of human EKVX cells incubated for 48 hrs by sulforhodamine B assay", "in_short": "(§1)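 NCI-60 five-dose screen at 0.01, 0.1, 1, 10 and 100 µM, 48 h incubation, sulforhodamine B end point. GI50 (50% decrease in net growth), TGI (total growth inhibition) and LC50 (net 50% loss of initial cells) taken from log concentration versus % growth inhibition curves.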"}, "HCT-116 [1]": {"tested_on": "HCT-116", "experiment": "Growth inhibition of human HCT116 cells incubated for 48 hrs by sulforhodamine B assay", "details": "HCT-116, 48 h", "in_short": "as §1"}, "SF-295": {"tested_on": "SF-295", "experiment": "Growth inhibition of human SF295 cells incubated for 48 hrs by sulforhodamine B assay", "details": "SF-295, 48 h", "in_short": "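NCI 60 human tumour cell line panel, five-dose study at 0.01, 0.1, 1, 10 and 100 µM, 48 h incubation. Sulforhodamine B protein-binding dye end point. GI50 (50% decrease in net cell growth), TGI (total growth inhibition) and LC50 (net 50% loss of initial cells) read from log concentration versus % growth inhibition curves.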"}, "HL-60(TB)": {"tested_on": "HL-60(TB)", "experiment": "Anticancer activity against human HL-60(TB) cells assessed as cell growth at 10 uM after 48 hrs by sulforhodamine B assay relative to control", "details": "HL-60, 48 h, read-out: Activity", "in_short": "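NCI-60 human tumour panel single-dose screen: cells exposed to 10 µM compound for 48 h. Growth end point read with sulforhodamine B protein-binding dye. Expressed as percent growth of treated cells versus untreated control cells.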"}, "MOLT-4": {"tested_on": "MOLT-4", "experiment": "Anticancer activity against human MOLT4 cells assessed as cell growth at 10 uM after 48 hrs by sulforhodamine B assay relative to control", "details": "MOLT-4, 48 h, read-out: Activity", "in_short": "(§2)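 Single-dose NCI-60 panel screen: compound added at 10 µM and the culture incubated 48 h. The end point was read by protein staining with sulforhodamine B. The value is percent growth of treated cells relative to untreated control cells, reported as a mean graph across the panel.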"}, "A549": {"tested_on": "A549", "experiment": "Anticancer activity against human A549/ATCC cells assessed as cell growth at 10 uM after 48 hrs by sulforhodamine B assay relative to control", "details": "A549, 48 h, read-out: Activity", "in_short": "as §2"}, "HOP-62": {"tested_on": "HOP-62", "experiment": "Anticancer activity against human HOP62 cells assessed as cell growth at 10 uM after 48 hrs by sulforhodamine B assay relative to control", "details": "HOP-62, 48 h, read-out: Activity", "in_short": "as §2"}, "NCI-H322M": {"tested_on": "NCI-H322M", "experiment": "Anticancer activity against human NCI-H322M cells assessed as cell growth at 10 uM after 48 hrs by sulforhodamine B assay relative to control", "details": "read-out: Activity", "in_short": "as §2"}, "NCI-H460": {"tested_on": "NCI-H460", "experiment": "Anticancer activity against human NCI-H460 cells assessed as cell growth at 10 uM after 48 hrs by sulforhodamine B assay relative to control", "details": "NCI-H460, 48 h, read-out: Activity", "in_short": "as §2"}, "NCI-H522": {"tested_on": "NCI-H522", "experiment": "Anticancer activity against human NCI-H522 cells assessed as cell growth at 10 uM after 48 hrs by sulforhodamine B assay relative to control", "details": "NCI-H522, 48 h, read-out: Activity", "in_short": "as §2"}, "HCC 2998": {"tested_on": "HCC 2998", "experiment": "Anticancer activity against human HCC2998 cells assessed as cell growth at 10 uM after 48 hrs by sulforhodamine B assay relative to control", "details": "HCC 2998, 48 h, read-out: Activity", "in_short": "as §2"}, "HCT-116 [2]": {"tested_on": "HCT-116", "experiment": "Anticancer activity against human HCT116 cells assessed as cell growth at 10 uM after 48 hrs by sulforhodamine B assay relative to control", "details": "HCT-116, 48 h, read-out: Activity", "in_short": "as §2"}, "KM12": {"tested_on": "KM12", "experiment": "Anticancer activity against human KM12 cells assessed as cell growth at 10 uM after 48 hrs by sulforhodamine B assay relative to control", "details": "KM12, 48 h, read-out: Activity", "in_short": "as §2"}, "SF-268": {"tested_on": "SF-268", "experiment": "Anticancer activity against human SF268 cells assessed as cell growth at 10 uM after 48 hrs by sulforhodamine B assay relative to control", "details": "SF-268, 48 h, read-out: Activity", "in_short": "as §2"}, "Malme-3M": {"tested_on": "Malme-3M", "experiment": "Anticancer activity against human MALME-3M cells assessed as cell growth at 10 uM after 48 hrs by sulforhodamine B assay relative to control", "details": "read-out: Activity", "in_short": "as §2"}, "SK-MEL-2": {"tested_on": "SK-MEL-2", "experiment": "Anticancer activity against human SK-MEL-2 cells assessed as cell growth at 10 uM after 48 hrs by sulforhodamine B assay relative to control", "details": "SK-MEL-2, 48 h, read-out: Activity", "in_short": "as §2"}, "UACC-62": {"tested_on": "UACC-62", "experiment": "Anticancer activity against human UACC62 cells assessed as cell growth at 10 uM after 48 hrs by sulforhodamine B assay relative to control", "details": "UACC-62, 48 h, read-out: Activity", "in_short": "(§3)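 NCI-60 single-dose screen: compound added at 10 µM, cultures incubated 48 h. End point by sulforhodamine B protein-binding dye. Value reported as percent growth of treated cells relative to untreated control cells.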"}, "IGROV-1": {"tested_on": "IGROV-1", "experiment": "Anticancer activity against human IGROV1 cells assessed as cell growth at 10 uM after 48 hrs by sulforhodamine B assay relative to control", "details": "IGROV-1, 48 h, read-out: Activity", "in_short": "as §2"}, "OVCAR-4": {"tested_on": "OVCAR-4", "experiment": "Anticancer activity against human OVCAR4 cells assessed as cell growth at 10 uM after 48 hrs by sulforhodamine B assay relative to control", "details": "OVCAR-4, 48 h, read-out: Activity", "in_short": "as §2"}, "OVCAR-5": {"tested_on": "OVCAR-5", "experiment": "Anticancer activity against human OVCAR5 cells assessed as cell growth at 10 uM after 48 hrs by sulforhodamine B assay relative to control", "details": "OVCAR-5, 48 h, read-out: Activity", "in_short": "as §2"}, "OVCAR-8": {"tested_on": "OVCAR-8", "experiment": "Anticancer activity against human OVCAR8 cells assessed as cell growth at 10 uM after 48 hrs by sulforhodamine B assay relative to control", "details": "OVCAR-8, 48 h, read-out: Activity", "in_short": "as §2"}, "786-0": {"tested_on": "786-0", "experiment": "Anticancer activity against human 786-0 cells assessed as cell growth at 10 uM after 48 hrs by sulforhodamine B assay relative to control", "details": "786-0, 48 h, read-out: Activity", "in_short": "as §2"}, "A498": {"tested_on": "A498", "experiment": "Anticancer activity against human A498 cells assessed as cell growth at 10 uM after 48 hrs by sulforhodamine B assay relative to control", "details": "A498, 48 h, read-out: Activity", "in_short": "as §2"}, "RXF 393": {"tested_on": "RXF 393", "experiment": "Anticancer activity against human RXF393 cells assessed as cell growth at 10 uM after 48 hrs by sulforhodamine B assay relative to control", "details": "RXF 393, 48 h, read-out: Activity", "in_short": "as §2"}, "SN12C": {"tested_on": "SN12C", "experiment": "Anticancer activity against human SN12C cells assessed as cell growth at 10 uM after 48 hrs by sulforhodamine B assay relative to control", "details": "read-out: Activity", "in_short": "as §2"}, "TK-10": {"tested_on": "TK-10", "experiment": "Anticancer activity against human TK10 cells assessed as cell growth at 10 uM after 48 hrs by sulforhodamine B assay relative to control", "details": "TK-10, 48 h, read-out: Activity", "in_short": "as §3"}, "DU-145": {"tested_on": "DU-145", "experiment": "Anticancer activity against human DU145 cells assessed as cell growth at 10 uM after 48 hrs by sulforhodamine B assay relative to control", "details": "DU-145, 48 h, read-out: Activity", "in_short": "as §2"}, "T47D": {"tested_on": "T47D", "experiment": "Anticancer activity against human T47D cells assessed as cell growth at 10 uM after 48 hrs by sulforhodamine B assay relative to control", "details": "read-out: Activity", "in_short": "as §3"}, "[3]": {"details": "read-out: LC50 (the source's name)"}},
  "data": [
    {"molecule": "C=C1CC[C@@H]2[C@](C)(COC(C)=O)[C@H](OC(C)=O)CC[C@@]2(C)[C@H]1CC(Nc1ccc(S(=O)(=O)Nc2nccs2)cc1)C1=CCOC1=O", "note": "(some centres undefined)", "values": [
      {"measurement": "GI50", "setting": "EKVX", "value": 14, "unit": "µM"},
      {"measurement": "TGI", "setting": "EKVX", "value": 27, "unit": "µM"},
      {"measurement": "CC50", "setting": "EKVX; [3]", "value": 52, "unit": "µM"},
      {"measurement": "GI50", "setting": "HCT-116 [1]", "value": 1750, "unit": "nM"},
      {"measurement": "TGI", "setting": "HCT-116 [1]", "value": 3.75, "unit": "µM"},
      {"measurement": "CC50", "setting": "HCT-116 [1]; [3]", "value": 8, "unit": "µM"},
      {"measurement": "GI50", "setting": "SF-295", "value": 13.8, "unit": "µM"},
      {"measurement": "TGI", "setting": "SF-295", "value": 27.2, "unit": "µM"},
      {"measurement": "CC50", "setting": "SF-295; [3]", "value": 53.8, "unit": "µM"},
      {"measurement": "growth at 10 µM", "setting": "HL-60(TB)", "value": -20.9, "unit": "%"},
      {"measurement": "growth at 10 µM", "setting": "MOLT-4", "value": -4.45, "unit": "%"},
      {"measurement": "growth at 10 µM", "setting": "A549", "value": 43.7, "unit": "%"},
      {"measurement": "growth at 10 µM", "setting": "HOP-62", "value": 120, "unit": "%"},
      {"measurement": "growth at 10 µM", "setting": "NCI-H322M", "value": 59.9, "unit": "%"},
      {"measurement": "growth at 10 µM", "setting": "NCI-H460", "value": 29.5, "unit": "%"},
      {"measurement": "growth at 10 µM", "setting": "NCI-H522", "value": -61.9, "unit": "%"},
      {"measurement": "growth at 10 µM", "setting": "HCC 2998", "value": 54.2, "unit": "%"},
      {"measurement": "growth at 10 µM", "setting": "HCT-116 [2]", "value": -30.4, "unit": "%"},
      {"measurement": "growth at 10 µM", "setting": "KM12", "value": -0.89, "unit": "%"},
      {"measurement": "growth at 10 µM", "setting": "SF-268", "value": 21.3, "unit": "%"},
      {"measurement": "growth at 10 µM", "setting": "Malme-3M", "value": 0.4, "unit": "%"},
      {"measurement": "growth at 10 µM", "setting": "SK-MEL-2", "value": 28.4, "unit": "%"},
      {"measurement": "growth at 10 µM", "setting": "UACC-62", "value": 21.2, "unit": "%"},
      {"measurement": "growth at 10 µM", "setting": "IGROV-1", "value": 12.6, "unit": "%"},
      {"measurement": "growth at 10 µM", "setting": "OVCAR-4", "value": 38, "unit": "%"},
      {"measurement": "growth at 10 µM", "setting": "OVCAR-5", "value": 7.82, "unit": "%"},
      {"measurement": "growth at 10 µM", "setting": "OVCAR-8", "value": 4.39, "unit": "%"},
      {"measurement": "growth at 10 µM", "setting": "786-0", "value": 6.27, "unit": "%"},
      {"measurement": "growth at 10 µM", "setting": "A498", "value": 85, "unit": "%"},
      {"measurement": "growth at 10 µM", "setting": "RXF 393", "value": -50.6, "unit": "%"},
      {"measurement": "growth at 10 µM", "setting": "SN12C", "value": 15.6, "unit": "%"},
      {"measurement": "growth at 10 µM", "setting": "TK-10", "value": 55, "unit": "%"},
      {"measurement": "growth at 10 µM", "setting": "DU-145", "value": 22.3, "unit": "%"},
      {"measurement": "growth at 10 µM", "setting": "T47D", "value": 34.6, "unit": "%"}
    ]}
  ]
}
